Laboratory results as given in ChEMBL document CHEMBL1139378, “Dual integrin and gastrin-releasing peptide receptor targeted tumor imaging using 18F-labeled PEGylated RGD-bombesin heterodimer 18F-FB-PEG3-Glu-RGD-BBN” (J Med Chem, 2009).

Columns and labels:
Liver [1] = assay: Biodistribution in human PC3 cells xenografted athymic nude mouse liver at 0.74 MBq, iv after 1 hr; format: ADME, organism-based, PC-3; conditions: in vivo
In short: (§1)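 PC-3 human prostate carcinoma cells were grown in F-12K with 10% FBS, and 5×10^6 cells were injected s.c. into the right front flank of male athymic nude mice. Each mouse received 0.74 MBq (20 μCi) tracer and was sacrificed at 1 h pi. Tissues were wet-weighed and γ-counted against an injectate aliquot. Values are %ID/g normalized to 20 g body mass, mean ± SD, n = 4.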

[2] = Drug uptake in human PC3 cells xenografted mouse tumor at 3.7 MBq, iv after 15 mins by micro PET imaging; format: ADME, organism-based, Neoplasm, PC-3; conditions: in vivo, 0.25 h
In short: (§2)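 PC-3 xenograft nude mice (tumors 100–300 mm³) were given ~3.7 MBq (100 μCi) i.v. by tail vein under isoflurane. Static 5-min scans were taken at 30 min, 1 and 2 h (n = 4), plus a 35-min dynamic scan starting 1 min pi in one mouse. Images were OSEM-reconstructed without attenuation correction. Tumor and organ %ID/g came from ROIs on decay-corrected coronal images, assuming 1 g/mL density.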

PC-3 [3] = assay: Cellular uptake in human PC3 cells after 30 mins; format: ADME, cell-based; conditions: pc-3, 0.5 h
In short: (§3)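 PC-3 cells were seeded at 5×10^5 per well and left overnight, then PBS-rinsed and incubated with ~0.3 μCi/well radiotracer in culture medium at 37 or 4 °C for 15–120 min. Cells were washed with chilled PBS, trypsinized and γ-counted. Uptake is % of added radioactivity; two experiments, triplicate wells.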

[4] = Drug uptake in human PC3 cells xenografted mouse tumor at 3.7 MBq, iv after 120 mins by micro PET imaging; format: ADME, organism-based, Neoplasm, PC-3; conditions: in vivo, 2 h; in short: as §2
PC-3 [5] = assay: Cellular uptake in human PC3 cells after 15 mins; format: ADME, cell-based; conditions: pc-3, 0.25 h; in short: as §3
PC-3 [6] = assay: Cellular uptake in human PC3 cells after 60 mins; format: ADME, cell-based; conditions: pc-3, 1 h; in short: as §3
[7] = Drug uptake in human PC3 cells xenografted mouse tumor at 3.7 MBq, iv by micro PET imaging in presence of RGD and BBN; format: ADME, organism-based, Neoplasm, PC-3; conditions: in vivo
In short: (§4)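 PC-3 tumor-bearing mice were co-injected i.v. with 3.7 MBq tracer and a blocking dose of c(RGDyK) (10 mg/kg), Aca-BBN(7–14) (15 mg/kg), or both. A 5-min static microPET scan was taken at 1 h pi (n = 3), and ROI-derived %ID/g was measured on decay-corrected coronal images.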

Spleen = assay: Biodistribution in human PC3 cells xenografted athymic nude mouse spleen at 0.74 MBq, iv after 1 hr; format: ADME, organism-based, PC-3; conditions: in vivo; in short: as §1
[8] = Drug uptake in human PC3 cells xenografted mouse tumor at 3.7 MBq, iv by micro PET imaging in presence of RGD; format: ADME, organism-based, Neoplasm, PC-3; conditions: in vivo; in short: as §4
Bone = assay: Biodistribution in human PC3 cells xenografted athymic nude mouse bone at 0.74 MBq, iv after 1 hr; format: ADME, organism-based, Bone element, PC-3; conditions: in vivo; in short: as §1
PC-3 [9] = assay: Inhibition of cellular uptake in human PC3 cells after 60 mins in presence of RGD and BBN; conditions: pc-3, 1 h
Liver [10] = assay: Drug uptake in human PC3 cells xenografted mouse liver at 3.7 MBq, iv after 30 mins by micro PET imaging; format: ADME, organism-based, PC-3; conditions: in vivo, 0.5 h; in short: as §2
PC-3 [11] = assay: Inhibition of cellular uptake in human PC3 cells after 60 mins in presence of RGD; conditions: pc-3, 1 h
[12] = Drug uptake in human PC3 cells xenografted mouse tumor at 3.7 MBq, iv by micro PET imaging in presence of BBN; format: ADME, organism-based, Neoplasm, PC-3; conditions: in vivo; in short: as §4
[13] = Ratio of drug uptake in tumor to kidneys from human PC3 cells xenografted mouse at 3.7 MBq, iv after 120 mins by micro PET imaging; format: ADME, organism-based, PC-3; conditions: in vivo, 2 h
In short: (§5)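 Tumor/nontumor ratios were calculated from ROI-derived %ID/g on decay-corrected 5-min static microPET scans at 2 h after ~3.7 MBq i.v. tracer in PC-3 xenograft nude mice (n = 4).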

[14] = Drug uptake in human PC3 cells xenografted mouse tumor at 3.7 MBq, iv after 60 mins by micro PET imaging; format: ADME, organism-based, Neoplasm, PC-3; conditions: in vivo, 1 h; in short: as §2
[15] = Ratio of drug uptake in tumor to liver from human PC3 cells xenografted mouse at 3.7 MBq, iv after 120 mins by micro PET imaging; format: ADME, organism-based, PC-3; conditions: in vivo, 2 h; in short: as §5
PC-3 [16] = assay: Inhibition of cellular uptake in human PC3 cells after 60 mins in presence of BBN; conditions: pc-3, 1 h
Muscle tissue = assay: Biodistribution in human PC3 cells xenografted athymic nude mouse muscle at 0.74 MBq, iv after 1 hr; format: ADME, organism-based, PC-3; conditions: in vivo; in short: as §1
Kidney = assay: Biodistribution in human PC3 cells xenografted athymic nude mouse kidney at 0.74 MBq, iv after 1 hr; format: ADME, organism-based, PC-3; conditions: in vivo; in short: as §1
[17] = Ratio of drug uptake in tumor to blood from human PC3 cells xenografted mouse at 3.7 MBq, iv after 120 mins by micro PET imaging; format: ADME, organism-based, PC-3; conditions: tumour, 2 h; in short: as §5
[18] = Drug uptake in human PC3 cells xenografted mouse tumor at 3.7 MBq, iv after 30 mins by micro PET imaging; format: ADME, organism-based, Neoplasm, PC-3; conditions: in vivo, 0.5 h; in short: as §2
[19] = Drug uptake in human PC3 cells xenografted mouse tumor at 3.7 MBq, iv after 5 mins by micro PET imaging; format: ADME, organism-based, Neoplasm, PC-3; conditions: in vivo; in short: as §2
[20] = Biodistribution in human PC3 cells xenografted athymic nude mouse tumor at 0.74 MBq, iv after 1 hr; format: ADME, organism-based, Neoplasm, PC-3; conditions: in vivo; in short: as §1
Blood = assay: Biodistribution in human PC3 cells xenografted athymic nude mouse blood at 0.74 MBq, iv after 1 hr; format: ADME, organism-based, PC-3; conditions: in vivo; in short: as §1
Heart = assay: Biodistribution in human PC3 cells xenografted athymic nude mouse heart at 0.74 MBq, iv after 1 hr; format: ADME, organism-based, PC-3; conditions: in vivo; in short: as §1
[21] = Ratio of drug uptake in tumor to muscle from human PC3 cells xenografted mouse at 3.7 MBq, iv after 120 mins by micro PET imaging; format: ADME, organism-based, PC-3; conditions: in vivo, 2 h; in short: as §5
PC-3 [22] = assay: Cellular uptake in human PC3 cells after 120 mins; format: ADME, cell-based; conditions: pc-3, 2 h; in short: as §3
[23] = target: Gastrin-releasing peptide receptor (Homo sapiens) (UniProt P30550); assay: Displacement of [125I][Tyr4]BBN form gastrin-releasing peptide receptor in human PC3 cells
Chain of Gastrin-releasing peptide receptor (Homo sapiens) (P30550 whole entry, looked up): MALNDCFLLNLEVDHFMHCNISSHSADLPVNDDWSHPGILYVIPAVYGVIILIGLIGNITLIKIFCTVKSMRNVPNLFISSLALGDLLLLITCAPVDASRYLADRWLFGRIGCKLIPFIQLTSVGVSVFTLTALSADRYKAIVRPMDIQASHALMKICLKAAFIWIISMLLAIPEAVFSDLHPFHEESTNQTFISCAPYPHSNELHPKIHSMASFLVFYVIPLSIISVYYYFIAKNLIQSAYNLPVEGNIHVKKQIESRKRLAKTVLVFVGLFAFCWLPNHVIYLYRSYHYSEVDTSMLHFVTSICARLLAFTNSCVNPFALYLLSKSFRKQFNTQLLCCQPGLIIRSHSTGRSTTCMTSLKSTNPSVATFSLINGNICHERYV

CSCC[C@@H](NC(=O)[C@H](CC(C)C)NC(=O)[C@@H](Cc1c[nH]cn1)NC(=O)CNC(=O)[C@H](NC(=O)[C@H](C)NC(=O)[C@@H](Cc1c[nH]c2ccccc12)NC(=O)[C@H](CCC(N)=O)NC(=O)CCCCCNC(=O)CC[C@H](NC(=O)COCCOCCOCCNC(=O)c1ccc([18F])cc1)C(=O)NCCCC[C@H]1NC(=O)[C@@H](CCCNC(=N)N)NC(=O)CNC(=O)[C@@H](CC(=O)O)NC(=O)[C@H](Cc2ccc(O)cc2)NC1=O)C(C)C)C(N)=O
Drug uptake (Liver [1]): 2 % ID/g
Drug uptake [2]: 4.86 % ID/g
Drug uptake (PC-3 [3]): 5.51%
Drug uptake [4]: 2.88 % ID/g
Drug uptake (PC-3 [5]): 4.72%
Drug uptake (PC-3 [6]): 5.87%
Drug uptake [7]: 0.43 % ID/g
Drug uptake (Spleen): 2 % ID/g
Drug uptake [8]: 2.19 % ID/g
Drug uptake (Bone): 2 % ID/g
Inhibition (PC-3 [9]): 91.97%
Drug uptake (Liver [10]): 2 % ID/g
Inhibition (PC-3 [11]): 17.55%
Drug uptake [12]: 1.58 % ID/g
Ratio [13]: 1.44
Drug uptake [14]: 4.41 % ID/g
Ratio [15]: 6.43
Inhibition (PC-3 [16]): 83.67%
Drug uptake (Muscle tissue): 2 % ID/g
Drug uptake (Kidney): 4.87 % ID/g
Ratio [17]: 8.1
Drug uptake [18]: 6.35 % ID/g
Drug uptake [19]: 3.54 % ID/g
Drug uptake [20]: 4 % ID/g
Drug uptake (Blood): 2 % ID/g
Drug uptake (Heart): 2 % ID/g
Ratio [21]: 10.54
Drug uptake (PC-3 [22]): 6.65%

CSCC[C@H](NC(=O)[C@H](CC(C)C)NC(=O)[C@H](Cc1c[nH]cn1)NC(=O)CNC(=O)[C@@H](NC(=O)[C@H](C)NC(=O)[C@H](Cc1c[nH]c2ccccc12)NC(=O)[C@H](CCC(N)=O)NC(=O)CCCCCNC(=O)CC[C@H](NC(=O)COCCOCCOCCN)C(=O)NCCCC[C@@H]1NC(=O)[C@H](CCCNC(=N)N)NC(=O)CNC(=O)[C@H](CC(=O)O)NC(=O)[C@@H](Cc2ccc(O)cc2)NC1=O)C(C)C)C(N)=O
IC50 [23]: 85.4 nM

CSCC[C@@H](NC(=O)[C@H](CC(C)C)NC(=O)[C@@H](Cc1c[nH]cn1)NC(=O)CNC(=O)[C@H](NC(=O)[C@H](C)NC(=O)[C@@H](Cc1c[nH]c2ccccc12)NC(=O)[C@H](CCC(N)=O)NC(=O)CCCCCNC(=O)CC[C@H](NC(=O)COCCOCCOCCNC(=O)c1ccc(F)cc1)C(=O)NCCCC[C@H]1NC(=O)[C@@H](CCCNC(=N)N)NC(=O)CNC(=O)[C@@H](CC(=O)O)NC(=O)[C@H](Cc2ccc(O)cc2)NC1=O)C(C)C)C(N)=O
IC50 ([23]; pc-3): 73.3 nM
